Test results published in ChEMBL document CHEMBL1124381, “Studies on angiotensin converting enzyme inhibitors. 4. Synthesis and angiotensin converting enzyme inhibitory activities of 3-acyl-1-alkyl-2-oxoimidazolidine-4-carboxylic acid derivatives” (J Med Chem, 1989).
Where “and” joins values, the source holds several entries; their conditions need not be identical. Equal values may be shown once.

How the values were obtained:
Rattus norvegicus [1] = assay: Maximum inhibitory effect on Angiotensin I induced pressor responses in anesthetized normotensive rats with 10 ug/kg dose of compound given intra venously; format: functional
Rattus norvegicus [2] = assay: Maximum inhibitory effect of on Angiotensin I induced pressor responses in anesthetized normotensive rats with 1.0 mg/Kg dose of compound given perorally; format: functional; conditions: po
Summary of the method: (§1)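 Male Wistar slc rats, 300-400 g, anesthetized, fasted 18-20 h. Drug given orally in distilled water once a constant angiotensin I pressor rise was confirmed. […] ID50 from a linear regression curve. Maximum inhibition reported.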

Rattus norvegicus [3] = assay: Maximum inhibitory effect of on Angiotensin I induced pressor responses in anesthetized normotensive rats with 0.5 mg/Kg dose of compound given perorally; format: functional; conditions: po; summary of the method: as §1
Rattus norvegicus [4] = species on record: Rattus norvegicus; assay: Inhibitory effect of on Angiotensin I induced pressor responses in normotensive rats when given perorally; format: functional; conditions: po, read-out: ID50 (the source's name); summary of the method: as §1
Rattus norvegicus [5] = assay: Initial systolic blood pressure in spontaneously hypertensive rats after administration of 1 mg/kg of compound perorally; format: functional, Artery; conditions: route oral
Summary of the method: (§2)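 Male NCrj SHRs, 18-22 weeks old, about 350 g, baseline systolic pressure 180-200 mmHg, fasted 18-20 h. Drug given orally in distilled water at 1, 2, 5 or 10 mg/kg; vehicle 4 mL/kg. Systolic pressure by tail plethysmograph. Initial value, maximum, time of maximum, change and duration of significant fall recorded; mean ± SE.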

Rattus norvegicus [6] = assay: Initial systolic blood pressure in spontaneously hypertensive rats after administration of 2 mg/kg of compound perorally; format: functional, Artery; conditions: route oral; summary of the method: as §2
Rattus norvegicus [7] = species on record: Rattus norvegicus; assay: The duration time of the hypotensive effect showing statistically significant difference from initial value was determined; format: functional; summary of the method: as §2
Rattus norvegicus [8] = assay: Maximum inhibitory effect of on Angiotensin I induced pressor responses in anesthetized normotensive rats with 0.2 mg/Kg dose of compound given perorally; format: functional; conditions: po; summary of the method: as §1
Rattus norvegicus [9] = assay: Initial systolic blood pressure in spontaneously hypertensive rats after administration of 5 mg/kg of compound perorally; format: functional, Artery; conditions: route oral; summary of the method: as §2
Rattus norvegicus [10] = assay: The time required for the maximal fall in blood pressure after administration of the compound; format: functional; summary of the method: as §2
Rattus norvegicus [11] = species on record: Rattus norvegicus; assay: Change in systolic blood pressure; format: functional, Artery; summary of the method: as §2
Rattus norvegicus [12] = assay: Initial systolic blood pressure in spontaneously hypertensive rats after administration of 10 mg/kg of compound perorally; format: functional, Artery; conditions: route oral; summary of the method: as §2
Rattus norvegicus [13] = assay: Maximum effect on systolic blood pressure in spontaneously hypertensive rats after administration of 5 mg/kg of compound perorally; format: functional, Artery; conditions: route oral; summary of the method: as §2
Rattus norvegicus [14] = assay: Maximum effect on systolic blood pressure in spontaneously hypertensive rats after administration of 10 mg/kg of compound perorally; format: functional, Artery; conditions: route oral; summary of the method: as §2
Rattus norvegicus [15] = assay: Maximum effect on systolic blood pressure in spontaneously hypertensive rats after administration of 2 mg/kg of compound perorally; format: functional, Artery; conditions: route oral; summary of the method: as §2
Rattus norvegicus [16] = assay: Maximum inhibitory effect on Angiotensin I induced pressor responses in anesthetized normotensive rats with 1.0 mg/Kg dose of compound given perorally; format: functional; conditions: po; summary of the method: as §1
Rattus norvegicus [17] = assay: Maximum inhibitory effect on Angiotensin I induced pressor responses in anesthetized normotensive rats with 0.2 mg/Kg dose of compound given perorally; format: functional; conditions: po; summary of the method: as §1
Rattus norvegicus [18] = assay: Maximum inhibitory effect on Angiotensin I induced pressor responses in anesthetized normotensive rats with 0.5 mg/Kg dose of compound given perorally; format: functional; conditions: po; summary of the method: as §1
Rattus norvegicus [19] = species on record: Rattus norvegicus; assay: Inhibitory effect on Angiotensin I induced pressor responses in normotensive rats when given perorally; format: functional; conditions: po, read-out: ID50 (the source's name); summary of the method: as §1
Rattus norvegicus [20] = assay: Maximum effect on systolic blood pressure in spontaneously hypertensive rats after administration of 1 mg/kg of compound perorally; format: functional, Artery; conditions: route oral; summary of the method: as §2
Rattus norvegicus [21] = assay: Maximum inhibitory effect on Angiotensin I induced pressor responses in anesthetized normotensive rats with 10 ug/kg dose of compound given intravenously; format: functional; conditions: iv

**Q.** Which inhibition in vivo at 0.01 mg/kg (Rattus norvegicus [1]) does the source give for `C[C@H](N[C@@H](CCc1ccccc1)C(=O)O)C(=O)N1C(=O)N(Cc2ccccc2)C[C@H]1C(=O)O` here?
**A.** The inhibition in vivo at 0.01 mg/kg was 39%.

**Q.** What does the source list for `CCCCCCCC[C@H](N[C@@H](C)C(=O)N1C(=O)N(C)C[C@H]1C(=O)O)C(=O)O`?
**A.** inhibition in vivo at 1 mg/kg (Rattus norvegicus [2]): 18.4%; inhibition in vivo at 0.01 mg/kg (Rattus norvegicus [1]): 53.4%

**Q.** How did the inhibition in vivo at 0.01 mg/kg (Rattus norvegicus [1]) turn out when `CCCCCCCC[C@H](N[C@@H](C)C(=O)N1C(=O)N(Cc2ccccc2)C[C@H]1C(=O)O)C(=O)O` was run?
**A.** Its inhibition in vivo at 0.01 mg/kg is 41%.

**Q.** How did the inhibition in vivo at 1 mg/kg (Rattus norvegicus [2]) turn out when `CCCCCCCC[C@H](N[C@@H](C)C(=O)N1C(=O)N(C)C[C@H]1C(=O)O)C(=O)OCC` was run?
**A.** The inhibition in vivo at 1 mg/kg was 56.2%.

**Q.** What does the source list for `CCOC(=O)[C@H](CCc1ccccc1)N[C@@H](C)C(=O)N1C(=O)N(C)C[C@H]1C(=O)O`?
**A.** inhibition in vivo at 0.5 mg/kg (Rattus norvegicus [3]): 62.7%; ED50 (Rattus norvegicus [4]): 0.24 mg/kg; Systolic blood pressure (Rattus norvegicus [5]; 1 mg/kg): 190 mmHg and 190.8 mmHg; Systolic blood pressure (Rattus norvegicus [6]; 2 mg/kg): 165.8 mmHg and 192.5 mmHg; Duration (Rattus norvegicus [7]): >9 h; inhibition in vivo at 0.2 mg/kg (Rattus norvegicus [8]): 52%; Systolic blood pressure (Rattus norvegicus [9]; 5 mg/kg): 191.4 mmHg and 164.3 mmHg; Time (Rattus norvegicus [10]): 3 h and 6 h; Change (Rattus norvegicus [11]): -25 [middle of 4 runs]; Systolic blood pressure (Rattus norvegicus [12]): 192 mmHg

**Q.** With `CCOC(=O)[C@H](CCc1ccccc1)N[C@@H](C)C(=O)N1CCC[C@H]1C(=O)O` as the compound, how does the Systolic blood pressure (Rattus norvegicus [13]) read?
**A.** The Systolic blood pressure was 166.7 mmHg.

**Q.** What about the Systolic blood pressure (Rattus norvegicus [14]) of the same compound?
**A.** Its Systolic blood pressure is 165 mmHg.

**Q.** What about the Systolic blood pressure (Rattus norvegicus [5]) of the same compound?
**A.** The Systolic blood pressure was 190.8 mmHg.

**Q.** What about the Systolic blood pressure (Rattus norvegicus [6]) of the same compound?
**A.** The Systolic blood pressure was 192.9 mmHg.

**Q.** What about the Duration (Rattus norvegicus [7]) of the same compound?
**A.** The Duration was greater than 9 h.

**Q.** And the Systolic blood pressure (Rattus norvegicus [15])?
**A.** Its Systolic blood pressure is 168.6 mmHg.

**Q.** And the inhibition in vivo at 1 mg/kg (Rattus norvegicus [16])?
**A.** The inhibition in vivo at 1 mg/kg was 69.8%.

**Q.** What about the inhibition in vivo at 0.2 mg/kg (Rattus norvegicus [17]) of the same compound?
**A.** Its inhibition in vivo at 0.2 mg/kg is 42.9%.

**Q.** And the Systolic blood pressure (Rattus norvegicus [9])?
**A.** Its Systolic blood pressure is 190 mmHg.

**Q.** And the Time (Rattus norvegicus [10])?
**A.** The Time was 3 h and 6 h.

**Q.** And the inhibition in vivo at 0.5 mg/kg (Rattus norvegicus [18])?
**A.** Its inhibition in vivo at 0.5 mg/kg is 50.5%.

**Q.** And the Change (Rattus norvegicus [11])?
**A.** The Change was -23.3 [middle of 4 runs].

**Q.** What about the ED50 (Rattus norvegicus [19]) of the same compound?
**A.** The ED50 was 0.3 mg/kg.

**Q.** What about the Systolic blood pressure (Rattus norvegicus [20]) of the same compound?
**A.** Its Systolic blood pressure is 178.3 mmHg.

**Q.** And the Systolic blood pressure (Rattus norvegicus [12])?
**A.** Its Systolic blood pressure is 193.3 mmHg.

**Q.** What does the source list for `C[C@H](N[C@@H](CCc1ccccc1)C(=O)O)C(=O)N1C(=O)N(C)C[C@H]1C(=O)O`?
**A.** inhibition in vivo at 1 mg/kg (Rattus norvegicus [2]): 26.3%; inhibition in vivo at 0.01 mg/kg (Rattus norvegicus [1]): 62.4%; inhibition in vivo at 0.2 mg/kg (Rattus norvegicus [8]): -7.2%

**Q.** For `C[C@H](N[C@@H](CCc1ccccc1)C(=O)O)C(=O)N1CCC[C@H]1C(=O)O` [ENALAPRILAT ANHYDROUS], which inhibition in vivo at 0.01 mg/kg (Rattus norvegicus [21]) is on record?
**A.** Its inhibition in vivo at 0.01 mg/kg is 54.5%.
